# Source: PubChem BioAssay
# Calls of active or inactive are those of the source. Cut-off read from the data, not from the text of the source, unless noted: active = inhibition above about 30%; inactive = the rest.
# Assays:
# [1] = Her2 expression decrease, cell viability multiplex – SKBR3 breast tumor cells, AlphaScreen, ATP viability, primary screen (AID 461;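 active = Her2 level under about 52% in both replicate screens, with viability over 70% of control, limit read from the data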;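 for Her2 level: lower value means less Her2 protein in the cells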;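 for viability: percent of carrier control wells set as 100% viability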); settings: SKBR3 Her2 protein level, 18-24 h, measured here: SKBR3 viability, ATP luminescence, at 10 µM
# [2] = molecular target: Receptor tyrosine-protein kinase erbB-2 (Homo sapiens) (UniProt P04626); assay: as above; settings: 18-24 h, at 10 µM, stronger effect = lower value
# Sequence of Receptor tyrosine-protein kinase erbB-2 (Homo sapiens) (P04626 whole entry, looked up): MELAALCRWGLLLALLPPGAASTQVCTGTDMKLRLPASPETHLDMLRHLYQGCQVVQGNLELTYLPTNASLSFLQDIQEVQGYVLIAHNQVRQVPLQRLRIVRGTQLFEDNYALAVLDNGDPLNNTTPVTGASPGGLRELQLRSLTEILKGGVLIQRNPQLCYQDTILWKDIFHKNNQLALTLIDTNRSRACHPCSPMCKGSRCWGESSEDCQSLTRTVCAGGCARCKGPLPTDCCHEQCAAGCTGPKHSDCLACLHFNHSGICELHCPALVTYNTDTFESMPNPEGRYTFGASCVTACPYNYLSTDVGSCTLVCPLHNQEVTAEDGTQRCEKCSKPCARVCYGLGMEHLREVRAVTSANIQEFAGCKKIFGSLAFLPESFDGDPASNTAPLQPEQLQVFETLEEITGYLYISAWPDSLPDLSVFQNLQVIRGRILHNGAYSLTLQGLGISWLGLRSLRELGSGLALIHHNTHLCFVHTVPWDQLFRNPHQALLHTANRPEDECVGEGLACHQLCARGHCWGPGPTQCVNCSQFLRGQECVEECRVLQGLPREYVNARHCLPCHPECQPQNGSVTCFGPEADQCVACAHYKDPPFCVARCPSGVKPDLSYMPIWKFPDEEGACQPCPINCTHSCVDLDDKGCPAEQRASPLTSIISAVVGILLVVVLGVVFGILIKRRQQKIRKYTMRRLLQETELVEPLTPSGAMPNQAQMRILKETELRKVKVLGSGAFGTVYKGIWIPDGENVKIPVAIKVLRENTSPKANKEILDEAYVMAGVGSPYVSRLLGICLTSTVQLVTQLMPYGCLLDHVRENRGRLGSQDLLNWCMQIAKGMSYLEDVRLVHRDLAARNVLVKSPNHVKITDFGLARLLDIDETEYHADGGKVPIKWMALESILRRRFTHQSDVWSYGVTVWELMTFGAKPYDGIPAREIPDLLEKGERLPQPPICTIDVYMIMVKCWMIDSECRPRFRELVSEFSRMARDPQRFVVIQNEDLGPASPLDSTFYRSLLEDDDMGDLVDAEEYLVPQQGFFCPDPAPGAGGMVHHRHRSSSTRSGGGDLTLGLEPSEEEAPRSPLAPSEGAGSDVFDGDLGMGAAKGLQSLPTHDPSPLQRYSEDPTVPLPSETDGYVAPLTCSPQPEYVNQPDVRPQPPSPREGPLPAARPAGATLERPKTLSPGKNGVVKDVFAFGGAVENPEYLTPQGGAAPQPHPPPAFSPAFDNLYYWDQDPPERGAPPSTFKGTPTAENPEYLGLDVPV
# [3] = reduced viability of SK-BR-3 breast cancer cells – cell-based, 24 h, human, pilot screen (AID 572;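 active = viability at or below 10% of carrier control in both of two separate runs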;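 note: compound exposure lasted between 18 and 24 h rather than exactly 24 h; 100% = carrier-treated control wells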); settings: SK-BR-3 viability, CellTiter-Glo luminescence, at 10 µM, stronger effect = lower value
# [4] = HUVEC growth inhibition – cell-based, human, primary screen (AID 575;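 active = viability at or below 30% in both replicate assays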;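 note: 100% = median of untreated cell wells with 0.1% DMSO on each plate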); settings: HUVEC proliferation, CellTiter-Glo luminescence, 72 h; at 10 µM; stronger effect = lower value
# How it was run: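 Test system: HUVEC primary cells. Quantity: 1250 endothelial cells in each well. Dosing: single-point 10 µM, DMSO 0.1% final. Incubation: 72 h treatment at 37 °C. Measured by: CTG luminescence. Control set: DMSO cell controls and MePR drug controls. Plate: collagen-coated 384-well format.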
# [5] = H69AR cell proliferation blockers – human, duplicate replicates, primary screen (AID 580;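 active = viability at or under a set limit in both replicates, limit being median viability minus 3 SD, cut at about 48% in these data, passing the limit was not always enough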;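 note: 100% = mean luminescence of untreated wells and 0% = no signal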); settings: H69AR lung tumor cells viability, ATP luminescence, 72 h; at 10 µM; stronger effect = lower value
# [6] = MRP1 drug-resistance reversers in H69AR cells – cell-based, doxorubicin co-treatment, pilot screen (AID 601;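 active = viability loss from added drug above about 55%, and viability with drug at most 40%, in both replicates, limit read from the data, passing the limit was not always enough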); settings: CellTiter-Glo, 72 h, at 10 µM; for differential viability (reversal): stronger effect = higher value
# [7] = yeast transport mutant growth inhibition pilot in 384-well plates, post-Golgi transport modulator project (AID 636; in the data active = inhibition above about 31%); settings: absorbance 615 nm, about 18 h, stronger effect = higher value
# [8] = growth suppression of yeast trafficking mutant, preliminary HTS, modulators of trafficking downstream of Golgi apparatus project, 1536-format plate, OD 615 nm (AID 637); settings: yeast transport mutant growth, absorbance 615 nm, 18 h; stronger effect = higher value
# [9] = H69AR cells + 2 uM doxorubicin, measured here: viability with 2 uM doxorubicin, stronger effect = lower value
# [10] = H69AR cells, compound alone cytotoxicity
SMILES,viability [1],Her2 level [2],viability [3],viability [4],viability [5],differential viability (reversal) ([6]; H69AR cells + 2 uM doxorubicin),"viability [6, 9]","viability [6, 10]",inhibition [7],inhibition [8]
CCn1c(SCC(N)=O)nc2c1c(=O)n(C)c(=O)n2C,107%,95% (inactive),107% (inactive),90% (inactive),95.9% (inactive),4.83% (inactive),91.1%,95.9%,-2.63% (inactive),-1.27% (inactive)
CS(=O)(=O)N1CCN(CC2CC3C=CC2C3)CC1 (stereo not given),110%,98% (inactive),110% (inactive),111% (inactive),101% (inactive),9.65% (inactive),91.1%,101%,-6.35% (inactive),3.17% (inactive)
Cc1cc(C)nc(N2CCC(C(=O)NC3CCCCCC3)CC2)n1,92.5%,99% (inactive),92.5% (inactive),111% (inactive),96.1% (inactive),1.6% (inactive),94.5%,96.1%,-4.8% (inactive),1.13% (inactive)
CCn1c2ccccc2c2cc(NC(=O)CSc3nnc(C4CC4)n3Cc3ccco3)ccc21,104%,88% (inactive),104% (inactive),75.5% (inactive),79% (inactive),-16.2% (inactive),95.2%,79%,-6.45% (inactive),-3.17% (inactive)
CCOC(=O)C1=C(C)OC(N)=C(C#N)C1c1ccoc1 (stereo not given),111%,107% (inactive),111% (inactive),88.1% (inactive),95.3% (inactive),11.2% (inactive),84%,95.3%,1.04% (inactive),-4.17% (inactive)
Cc1ccc(-c2cc(C(=O)NCCN3CCOCC3)no2)cc1,86.5%,120% (inactive),86.5% (inactive),95.3% (inactive),99.8% (inactive),12.7% (inactive),87%,99.8%,3.07% (inactive),-6.83% (inactive)
O=C1c2ccccc2CN1CCNS(=O)(=O)c1ccc(Cl)cc1,104%,92.5% (inactive),104% (inactive),98% (inactive),88% (inactive),3.27% (inactive),84.8%,88%,-7.87% (inactive),-0.63% (inactive)
CCOc1ncccc1C(=O)OCC(=O)N1CC(=O)Nc2ccccc21,87%,97% (inactive),87% (inactive),100% (inactive),99.7% (inactive),2.01% (inactive),97.7%,99.7%,-0.78% (inactive),-4.92% (inactive)
COc1cccc(N2CCN(C(=O)C3C4C=CC5(CN(Cc6ccccc6Cl)C(=O)C35)O4)CC2)c1 (stereo not given),83.5%,97% (inactive),83.5% (inactive),78.6% (inactive),100% (inactive),9.13% (inactive),91.3%,100%,-3.42% (inactive),-6.17% (inactive)
COc1ccc(NC(=O)c2cc(C(C)C)on2)c(OC)c1,93.5%,85.5% (inactive),93.5% (inactive),79.5% (inactive),88% (inactive),-2.67% (inactive),90.6%,88%,0.51% (inactive),-2% (inactive)
Cn1cnnc1SCC(=O)NCc1cccc(C(F)(F)F)c1,88%,97.5% (inactive),88% (inactive),102% (inactive),94.3% (inactive),0.52% (inactive),93.8%,94.3%,-5.53% (inactive),-1.43% (inactive)
O=C(O)CCNc1nc(-c2ccccc2)nc2ccccc12,87%,102% (inactive),87% (inactive),96.3% (inactive),91.1% (inactive),-2.72% (inactive),93.8%,91.1%,-0.13% (inactive),-1.11% (inactive)
Cc1csc2nc(CSc3nc4ccccc4o3)c(Br)n12,84.5%,60% (inactive),84.5% (inactive),85.6% (inactive),83% (inactive),3.21% (inactive),79.8%,83%,-3.87% (inactive),10.5% (inactive)
CCOc1ccccc1NC(=O)CSc1c(C)n[nH]c1C,90%,88% (inactive),90% (inactive),109% (inactive),113% (inactive),19.8% (inactive),92.7%,113%,-3.07% (inactive),-3.71% (inactive)
COc1cccc(-n2ccnc2SCC(=O)N2CCc3ccccc32)c1,94.5%,102% (inactive),94.5% (inactive),109% (inactive),102% (inactive),-5.1% (inactive),107%,102%,0.93% (inactive),-3.06% (inactive)
CCc1nccn1S(=O)(=O)c1ccc(C)c(C)c1,119%,92.5% (inactive),119% (inactive),96.7% (inactive),99.6% (inactive),12.7% (inactive),86.9%,99.6%,-4.86% (inactive),16.2% (inactive)
